Bioassay records (PubChem)
NadD inh: blocks S. aureus nicotinate mononucleotide adenylyltransferase; inhibition, % at 20 µM; purified NadD enzyme, colorimetric absorbance read-out; AID 602399; 0.78% of 360,000 active; in the data active means inhibition above about 26%
rCAG RNA binder: molecules binding r(CAG) RNA repeats; r(CAG) RNA repeat, TO-PRO-1 dye displacement fluorescence; inhibition, % at 3 µM; 1.3% of 370,000 active;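 active means inhibition above the plate cutoff, the mean of all test compounds on that plate plus 3 SD, cut at about 35% in these data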;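 further: higher means more dye released from RNA so lower well fluorescence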
ARFGAP1 inh: inhibits rat ARF GTPase activating protein 1. inhibition, % at 16.5 µM. 0.26% of 360,000 active. Arfgap1-stimulated ARF1 GTP hydrolysis, GDP FP detection. Q62848. AID 651572;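 active means inhibition above a per-plate limit, mean inhibition of low control wells plus 3 SD, cut at about 25% in these data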
Target sequence (Q62848 1-136 limits assumed): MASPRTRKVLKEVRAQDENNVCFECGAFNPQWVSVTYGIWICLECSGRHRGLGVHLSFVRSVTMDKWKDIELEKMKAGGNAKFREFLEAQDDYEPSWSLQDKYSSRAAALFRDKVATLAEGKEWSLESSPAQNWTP
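Material: rat Arfgap1 catalytic domain, aa 1-136; also added: human ARF1(Δ1-17)-GTP substrate; compound dosing: one concentration, 16.5 µM, DMSO 1.26%; incubation: GTP hydrolysis reaction 2 h at 25 °C; measured by: Tracer-displacement fluorescence polarization with EDTA stop, 620/688 nm; evaluation: % inhibition from polarization; repeats: one replicate per compound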
ASAP1 inh: ASAP1 ArfGAP inhibition; ASAP1-stimulated ARF1 GTP hydrolysis, GDP FP detection; inhibition, % at 16.5 µM; 0.19% of 360,000 active; AID 624377; in the data active means inhibition above about 25%
Target sequence (Q9ULH1 325-724 limits assumed): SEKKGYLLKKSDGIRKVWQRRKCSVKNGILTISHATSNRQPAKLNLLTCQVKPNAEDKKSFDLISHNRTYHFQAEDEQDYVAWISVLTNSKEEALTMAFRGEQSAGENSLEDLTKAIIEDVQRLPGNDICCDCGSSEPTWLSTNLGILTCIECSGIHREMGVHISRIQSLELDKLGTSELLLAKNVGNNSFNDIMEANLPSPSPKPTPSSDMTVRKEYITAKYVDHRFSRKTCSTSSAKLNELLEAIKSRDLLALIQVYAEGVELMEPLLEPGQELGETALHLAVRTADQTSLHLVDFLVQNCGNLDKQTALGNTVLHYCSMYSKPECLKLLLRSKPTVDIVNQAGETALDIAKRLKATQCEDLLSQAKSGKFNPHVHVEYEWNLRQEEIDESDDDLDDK
Hits are given with their value. Rows were chosen to be rich in hits. Some 2.2% of all compounds tested hit in one or more screens of this group.

For CCc1ccc(/C=C2/SC(=S)N(CC(=O)Nc3nc4ccccc4s3)C2=O)cc1 the results were NadD inh 50, rCAG RNA binder inactive, ARFGAP1 inh inactive and ASAP1 inh inactive.
C/C(=N/NC(=O)c1cc2ccccc2cc1O)C1C(=O)c2ccccc2C1=O was read as NadD inh inactive, rCAG RNA binder 100, ARFGAP1 inh inactive and ASAP1 inh inactive.
`CSc1nsc(/C=C/Nc2ccc(C(=O)O)cc2)c1C#N` gave NadD inh inactive, rCAG RNA binder 46, ARFGAP1 inh inactive and ASAP1 inh inactive.
CN1OC[C@@H]2CN(Cc3ccc4c(c3)OCO4)[C@H](c3ccc(N4CCCCC4)cc3)C[C@@H]21 was read as NadD inh inactive, rCAG RNA binder inactive, ARFGAP1 inh inactive and ASAP1 inh inactive.
`CC1(C)C(/C=C/C=C/C=C/C=C2\N(CCCCS(=O)(=O)O)c3ccc4ccccc4c3C2(C)C)=[N+](CCCCS(=O)(=O)[O-])c2ccc3ccccc3c21` gave NadD inh 66.9.
`Cc1ccc(NC(=O)CN2C(=O)N/C(=C/c3cc(C)n(-c4cccc(C(=O)O)c4)c3C)C2=O)cc1` gave NadD inh inactive, rCAG RNA binder 71, ARFGAP1 inh inactive and ASAP1 inh inactive.
`Cc1ccc2c(c1)C1CS(=O)(=O)N(CCc3ccccc3)CN1C2` (centres undefined) gave rCAG RNA binder inactive.
For O=c1c2c([N+](=O)[O-])cc([N+](=O)[O-])cc2sn1-c1ccc(Br)cc1 the results were NadD inh 30.
For O=C(O)c1cccc(-c2ccc(/C=C3/SC(=Nc4ccccc4)N(Cc4cccnc4)C3=O)o2)c1 the results were NadD inh 32, rCAG RNA binder inactive, ARFGAP1 inh inactive and ASAP1 inh inactive.
CC1(C)CC[C@]2(C(=O)n3ccnc3)CC[C@]3(C)[C@H](C(=O)C=C4[C@@]5(C)C=C(C#N)C(=O)C(C)(C)[C@@H]5CC[C@]43C)[C@@H]2C1 was read as NadD inh 43, rCAG RNA binder 53, ARFGAP1 inh inactive and ASAP1 inh inactive.
Screening CC(=O)c1ccc(S(=O)(=O)NCC2CCN(C(=O)C(=O)c3cc4ccccc4o3)CC2)cc1 returned rCAG RNA binder inactive, ARFGAP1 inh inactive and ASAP1 inh inactive.
For Cc1c(C(=O)NCc2cccc(Cl)c2)sc(=O)n1Cc1cccc(F)c1 the results were NadD inh inactive, rCAG RNA binder inactive, ARFGAP1 inh inactive and ASAP1 inh inactive.
Screening O=S(=O)(Nc1nc2ccccc2s1)c1ccc(Cl)s1 returned NadD inh inactive, rCAG RNA binder 44, ARFGAP1 inh inactive and ASAP1 inh inactive.
`O=C(N/N=C/c1ccc(Sc2ccccn2)o1)c1cc2ccccc2cc1O` gave NadD inh 62.
`CCOc1ccc2nc(SCC(=O)Nc3ccc4[nH]c(=O)[nH]c4c3)[nH]c2c1` gave NadD inh inactive, rCAG RNA binder inactive, ARFGAP1 inh inactive and ASAP1 inh inactive.
Screening Nc1[nH]c(C(=O)c2ccccc2)c(-c2cccc3ccccc23)c1C(=O)NCc1ccc(F)c(F)c1 returned rCAG RNA binder inactive, ARFGAP1 inh inactive and ASAP1 inh inactive.
For COc1ccc(OC)c(NC(=O)CSc2nc3[nH]c(=O)[nH]c(=O)c3s2)c1 the results were NadD inh inactive, rCAG RNA binder 37, ARFGAP1 inh inactive and ASAP1 inh inactive.
`COc1ccc(OC)c(Nc2nc(NCCO)c3ccccc3n2)c1` gave NadD inh inactive, rCAG RNA binder inactive, ARFGAP1 inh inactive and ASAP1 inh inactive.
`CS(=O)(=O)NNC(=O)c1cc2cc3ccccc3nc2s1` gave NadD inh inactive, rCAG RNA binder inactive, ARFGAP1 inh inactive and ASAP1 inh inactive.
`Cc1ccc(N2CCN(C3=NC(=O)/C(=C\c4cn[nH]c4-c4ccccc4)S3)CC2)cc1` gave NadD inh 42, rCAG RNA binder inactive, ARFGAP1 inh inactive and ASAP1 inh inactive.
`Cc1cccc(NC(=O)CN2C(=O)N/C(=C/c3ccc(C)o3)C2=O)c1` gave NadD inh inactive, rCAG RNA binder inactive, ARFGAP1 inh inactive and ASAP1 inh inactive.
For COc1ccc(-c2c(C(F)(F)F)[nH]n3c(=O)cc(-c4ccccc4)nc23)cc1 the results were NadD inh inactive, rCAG RNA binder 38.5, ARFGAP1 inh inactive and ASAP1 inh inactive.
`Cc1cc(-c2csc(NC(=O)c3ccc(S(=O)(=O)N(C)C)cc3)n2)c(C)n1-c1ccccc1` gave NadD inh 39.9, rCAG RNA binder inactive, ARFGAP1 inh inactive and ASAP1 inh inactive.
`O=C(N[C@H](Cc1ccccc1)C(=O)NCC1CCCO1)[C@H]1O[C@@H](n2ccc(=O)[nH]c2=O)[C@H](O)[C@@H]1O` (some centres undefined) gave rCAG RNA binder inactive, ARFGAP1 inh inactive and ASAP1 inh inactive.
`Cc1ccccc1S(=O)(=O)N1CCCc2nc(-c3ccc(Br)cc3)ccc21` gave rCAG RNA binder inactive, ARFGAP1 inh inactive and ASAP1 inh inactive.
Screening O=C(Nc1cccc(Cl)c1)Nc1nc(-c2ccc(Cl)cc2)cs1 returned NadD inh inactive, rCAG RNA binder inactive, ARFGAP1 inh inactive and ASAP1 inh inactive.
Screening O=S(=O)(Nc1nnc(-c2ccccc2)s1)c1ccc(Cl)cc1 returned NadD inh inactive, rCAG RNA binder 74, ARFGAP1 inh inactive and ASAP1 inh inactive.
Screening CN(C)S(=O)(=O)c1cccc(NC(=S)N/N=C/c2ccc(O)c(O)c2O)c1 returned NadD inh inactive, rCAG RNA binder 59, ARFGAP1 inh inactive and ASAP1 inh inactive.
`COC(=O)CSc1nc(SCc2ccccc2Cl)nc2c1CCCC2` gave NadD inh inactive, rCAG RNA binder inactive, ARFGAP1 inh inactive and ASAP1 inh inactive.
COc1ccc(Cl)cc1C(Nc1cccnc1)c1ccc2cccnc2c1O (centres undefined) was read as NadD inh 40, rCAG RNA binder inactive, ARFGAP1 inh inactive and ASAP1 inh inactive.
Screening Oc1ccc(/C=N/Nc2nc(-c3cccnc3)nc3ccccc23)c(O)c1 returned NadD inh 39, rCAG RNA binder inactive, ARFGAP1 inh inactive and ASAP1 inh inactive.
O=C(NN=Cc1cc(Cl)ccc1[N+](=O)[O-])c1cccc2ccccc12 was read as NadD inh inactive, rCAG RNA binder inactive, ARFGAP1 inh inactive and ASAP1 inh inactive.
`CCOC(=O)COc1ccc(Br)cc1/C=C/c1[nH]c(=O)[nH]c(=O)c1[N+](=O)[O-]` gave NadD inh inactive, rCAG RNA binder 77, ARFGAP1 inh inactive and ASAP1 inh inactive.
O=C(NCCN1CCOCC1)c1ccccc1N1C(=O)[C@@H]2Cc3c([nH]c4ccccc34)C(c3ccccc3)N2C1=O (some centres undefined) was read as NadD inh inactive, rCAG RNA binder inactive, ARFGAP1 inh inactive and ASAP1 inh inactive.
CN1c2ccsc2C(O)=C(C(=S)Nc2ccc(F)c(Cl)c2)S1(=O)=O was read as NadD inh inactive, rCAG RNA binder 67, ARFGAP1 inh inactive and ASAP1 inh inactive.
N#CC1=C(SCC(=O)Nc2cccc3cccnc23)NC(=O)C(C#N)C12CCCCC2 (centres undefined) was read as NadD inh inactive, rCAG RNA binder 48.0, ARFGAP1 inh inactive and ASAP1 inh inactive.
Screening C#CCOCCOCCOCCNc1nc(N2CCN(C(=O)CCCCCCCCCCNC(=O)[C@H]([C@@H](C)CC)n3cc(CCCCN=C(N)N)nn3)CC2)nc(N2CCN(C(=O)CCCCCCCCCCNC(=O)[C@H](CO)n3cc(CCCCCN)nn3)CC2)n1 returned NadD inh 36.
